Published values collected from several papers.
Protocols differ between the studies behind these lines.
Mode: inhibitor
MAL12: Alpha-glucosidase MAL12 (MAL12, Saccharomyces cerevisiae S288c, UniProt P53341)
FABP1: Fatty acid-binding protein, liver (FABP1, Homo sapiens, UniProt P07148)
SQLE: Squalene monooxygenase (SQLE, Homo sapiens, UniProt Q14534)

C[C@H]1CN(C(=O)Nc2ccc(C(F)(F)F)cc2)CCN1c1ccnc(Nc2ccc(Cl)cc2Cl)n1 — IC50 (MAL12; enzyme activity; absorbance; pH 6.9): 12 µM
Cc1cc(/C=C2\Oc3cc(OCC4CC4)ccc3C2=O)cc(C)c1OC(C)(C)C(=O)O — IC50 (FABP1; cell-free assay; fluorescence; pH 7.4): 3.6 µM
O=C1COc2ccc(NS(=O)(=O)c3cccc(Cl)c3)cc2CN1C1CCCc2ccccc21 (stereo not drawn) — IC50 (Replicase polyprotein 1ab, papain-like protease (rep, Severe acute respiratory syndrome coronavirus 2, UniProt P0DTD1); enzyme activity; fluorescence): 6 µM
CCCOc1ccc2c(c1)O/C(=C\c1ccc(OC(C)(C)C(=O)O)cc1)C2=O — IC50 (FABP1; cell-free assay; fluorescence; pH 7.4): 9.4 µM
Nc1ccn(C[C@@H](CO)OCP(=O)(O)O)c(=O)n1 — IC50 (Solute carrier family 22 member 6 (SLC22A6, Homo sapiens, UniProt Q4U2R8, F438Y); transporter uptake; fluorescence): 1400 µM
CCOc1ccc2c(c1)O/C(=C\c1cc(C)c(OC(C)(C)C(=O)O)c(C)c1)C2=O — IC50 (FABP1; cell-free assay; fluorescence; pH 7.4): 8.6 µM
COc1cc(C2Oc3cc([C@H]4Oc5cc(O)cc(O)c5C(=O)[C@@H]4O)ccc3OC2CO)ccc1O (stereo partly drawn) — IC50 (SQLE; enzyme activity; radiometric): 1.88 µM
C[C@H]1CN(C(=O)Nc2ccc(C(F)(F)F)cc2)CCN1c1ccnc(Nc2cccc(Cl)c2)n1 — IC50 (MAL12; enzyme activity; absorbance; pH 6.9): 3.45 µM
CC(=O)c1ccc2c(c1)N(CCCN1CCC(CCO)CC1)c1ccccc1S2 — IC50 (SQLE; enzyme activity; absorbance; pH 7.4; with preincubation): 1.44 µM
C[C@H]1CN(C(=O)Nc2ccc(C(F)(F)F)cc2)CCN1c1ccnc(Nc2cccc(O)c2)n1 — IC50 (MAL12; enzyme activity; absorbance; pH 6.9): 2.05 µM
CC(CN1CCN(CCOCCO)CC1)CN1c2ccccc2Sc2ccccc21 (stereo not drawn) — IC50 (SQLE; enzyme activity; absorbance; pH 7.4; with preincubation): 10 µM
COc1ccc(NC(=O)N2CCN(c3ccnc(Nc4ccc(Cl)cc4)n3)[C@@H](C)C2)cc1 — IC50 (MAL12; enzyme activity; absorbance; pH 6.9): 7.43 µM
CCN(CC)C(C)CN1c2ccccc2Sc2ccccc21 (stereo not drawn) — IC50 (SQLE; enzyme activity; absorbance; pH 7.4; with preincubation): 1.69 µM
CCCOc1ccc2c(c1)O/C(=C\c1ccc(OC(C)C(=O)O)cc1)C2=O (stereo not drawn) — IC50 (FABP1; cell-free assay; fluorescence; pH 7.4): 10.4 µM
COc1ccc(-c2nn(-c3ccccc3)cc2C2C(C(C)=O)=C(C)n3c(=O)c4ccccc4c(=O)n32)cc1 (stereo not drawn) — IC50 (MAL12; enzyme activity; absorbance): 13.7 µM
NS(=O)(=O)c1ccc(-n2nc(C(=O)NN=Cc3ccc(O)cc3)cc2-c2ccccc2)cc1 — IC50 (Focal adhesion kinase 1 (PTK2, Homo sapiens, UniProt Q05397); enzyme activity; ELISA): 17.1 µM
O=C1C[C@@H](c2ccc(O)cc2)Oc2cc(O)cc(O)c21 — IC50 (SQLE; enzyme activity; radiometric): 6.52 µM
CC(=O)C1=C(C)n2c(=O)c3ccccc3c(=O)n2C1c1cn(-c2ccccc2)nc1-c1ccccc1 (stereo not drawn) — IC50 (MAL12; enzyme activity; absorbance): 15.4 µM
COc1ccc(Cl)cc1C(=O)NCCc1ccc(S(=O)(=O)NC(=O)NC2CCCCC2)cc1 — IC50 (Solute carrier family 22 member 6 (SLC22A6, Homo sapiens, UniProt Q4U2R8, F442A); transporter uptake; fluorescence): 17.7 µM
NC/C(=C\F)COc1cccc(Cn2c(=S)[nH]c(=O)c3[nH]cnc32)c1 — IC50 (Amine oxidase [flavin-containing] A (MAOA, Homo sapiens, UniProt P21397); enzyme activity): > 30 µM
CNC(=O)[C@H](Cc1c[nH]c2ccccc12)NC(=O)[C@@H](CC(=O)NO)CC(C)C — IC50 (Disintegrin and metalloproteinase domain-containing protein 10 (ADAM10, Homo sapiens, UniProt O14672); enzyme activity): 0.776 µM
O=C(O)[C@H]1O[C@@H](Oc2cc3oc(-c4ccccc4)cc(=O)c3c(O)c2O)[C@H](O)[C@@H](O)[C@@H]1O — IC50 (SQLE; enzyme activity; radiometric): 2.5 µM
Cc1cc(/C=C2\Oc3cc(OCCC(C)C)ccc3C2=O)cc(C)c1OC(C)(C)C(=O)O — IC50 (FABP1; cell-free assay; fluorescence; pH 7.4): 9.6 µM
CC[N+](CC)(CC)Cc1ccccc1.CC[N+](CC)(CC)Cc1ccccc1.[Br][Co-2]([Br])([Br])[Br] — IC50 (Tyrosine-protein phosphatase non-receptor type 1 (PTPN1, Homo sapiens, UniProt P18031); enzyme activity): 10.9 µM
C[C@H]1CN(C(=O)Nc2ccc(C(F)(F)F)cc2)CCN1c1ccnc(Nc2ccccc2Cl)n1 — IC50 (MAL12; enzyme activity; absorbance; pH 6.9): 4.21 µM
Cc1cc(/C=C2\Oc3cc(OCC(C)C)ccc3C2=O)cc(C)c1OC(C)(C)C(=O)O — IC50 (FABP1; cell-free assay; fluorescence; pH 7.4): 4.8 µM
Cc1ccc(NC(=O)N2CCN(c3ccnc(Nc4ccc(Cl)cc4)n3)[C@H](C)C2)cc1 — IC50 (MAL12; enzyme activity; absorbance; pH 6.9): 7.78 µM
Cc1cc2c(cc1C)N[C@H](c1ccccc1)[C@@H](O)C(=O)N2 — IC50 (Cyclin-dependent kinase 5 (CDK5, Homo sapiens, UniProt Q00535); enzyme activity; ELISA): 0.663 µM
CCCOc1ccc2c(c1)O/C(=C\c1ccc(OCC(=O)O)cc1)C2=O — IC50 (FABP1; cell-free assay; fluorescence; pH 7.4): 14.6 µM
C[C@@H]1CN(C(=O)Nc2ccc(Cl)c(Cl)c2)CCN1c1ccnc(Nc2ccc(Cl)cc2)n1 — IC50 (MAL12; enzyme activity; absorbance; pH 6.9): 4.53 µM
